From PubChem
pPAFAH inh – pPAFAH (human) enzyme inhibition; recombinant pPAFAH, FP-rhodamine probe fluorescence polarization; actives 1.5% (n = 330,000); AID 463082; inhibition, % at 3.39 µM;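 active means inhibition above the mean inhibition across the screen plus 3 SD, cut at about 25% in these data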;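 further: inhibitors block binding of the rhodamine activity-based probe so polarization drops; 0% = enzyme with DMSO and 100% = wells lacking pPAFAH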
Target sequence (Q13093 whole entry, looked up): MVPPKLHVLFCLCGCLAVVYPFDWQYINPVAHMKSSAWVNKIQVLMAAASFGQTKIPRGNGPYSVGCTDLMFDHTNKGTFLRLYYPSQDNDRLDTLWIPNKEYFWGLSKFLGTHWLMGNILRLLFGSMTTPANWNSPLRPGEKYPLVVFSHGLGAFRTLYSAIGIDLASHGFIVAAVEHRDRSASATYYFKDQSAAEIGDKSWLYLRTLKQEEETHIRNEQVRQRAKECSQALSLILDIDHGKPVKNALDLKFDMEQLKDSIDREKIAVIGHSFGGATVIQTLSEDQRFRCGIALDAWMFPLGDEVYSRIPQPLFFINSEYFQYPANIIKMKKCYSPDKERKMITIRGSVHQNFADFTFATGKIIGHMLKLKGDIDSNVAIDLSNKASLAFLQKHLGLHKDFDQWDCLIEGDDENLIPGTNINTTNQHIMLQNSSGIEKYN
PAFAH1B3 FP inh – inhibitors of human PAFAH1B3; Q15102; recombinant PAFAH1B3, FP-rhodamine probe, fluorescence polarization; inhibition, % at 3.39 µM; actives 0.28% (n = 340,000);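 active means inhibition above the screen-wide average of all tested compounds plus 3 SD, cut at about 25% in these data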;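 further: 0% = enzyme with DMSO only and 100% = wells lacking PAFAH1B3 protein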
ASAP1 inh – blocks human ASAP1-stimulated Arf1 GTP hydrolysis. GDP FP detection. inhibition, % at 16.5 µM. actives 0.19% (n = 360,000); in the data active means inhibition above about 25%;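 further: 0% = vehicle with enzyme and substrate and 100% = no enzyme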
ARFGAP1 inh – inhibitors of rat ARFGAP1; inhibition, % at 16.5 µM; Arfgap1-stimulated ARF1 GTP hydrolysis, GDP FP detection; Q62848; AID 651572; actives 0.26% (n = 360,000);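 active means inhibition above a per-plate limit, mean inhibition of low control wells plus 3 SD, cut at about 25% in these data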;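 further: 0% = DMSO wells with enzyme and 100% = wells lacking Arfgap1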
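system = rat Arfgap1 catalytic domain, aa 1-136 | technique = FP, GDP Alexa 633 tracer displaced from anti-GDP antibody, 620/688 nm | compound = one concentration, 16.5 µM, DMSO 1.26% | medium = HEPES-based buffer, pH 7.5 | timing = compound-enzyme preincubation 20 min, reaction 120 min, detection 60 min, 25 °C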
PAFAH2 FP inh – PAFAH2 (human) inhibition; Q99487; recombinant PAFAH2, FP-rhodamine activity probe, fluorescence polarization; inhibition, % at 3.39 µM; actives 0.99% (n = 340,000);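 active means inhibition above the mean over all tested compounds plus 3 SD, cut at about 30% in these data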;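 further: inhibitors block probe labeling of enzyme so polarization drops; 0% = enzyme with DMSO and 100% = wells lacking PAFAH2 protein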
PAFAH1B2 FP inh – blocks human PAF acetylhydrolase 1b catalytic subunit 2; recombinant PAFAH1B2, FP-rhodamine activity probe, fluorescence polarization; inhibition, % at 3.39 µM; actives 1.2% (n = 340,000); AID 492953;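 active means inhibition above the mean of all tested compounds plus 3 SD, cut at about 24% in these data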;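 further: 0% = enzyme with DMSO and 100% = wells lacking PAFAH1B2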
Target sequence (P68402 whole entry, looked up): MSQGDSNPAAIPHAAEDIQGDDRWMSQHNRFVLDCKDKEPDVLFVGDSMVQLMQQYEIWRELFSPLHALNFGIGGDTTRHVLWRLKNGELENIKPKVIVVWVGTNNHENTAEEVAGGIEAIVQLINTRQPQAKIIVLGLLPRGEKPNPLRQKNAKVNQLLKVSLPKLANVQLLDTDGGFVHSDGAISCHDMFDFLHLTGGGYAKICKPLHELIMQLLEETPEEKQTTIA
* = called active by the depositor; x = no result given. Only some compounds are listed: those with a hit (about 2.8% of all), similar ones and a draw of the others.

SMILES	pPAFAH inh	PAFAH1B3 FP inh	ASAP1 inh	ARFGAP1 inh	PAFAH2 FP inh	PAFAH1B2 FP inh
CCc1cc(=O)oc2cc(C)cc(OCC(=O)NCC(O)c3ccccc3)c12 (stereo unspecified)	6.3	5.8	-6.2	8.5	8.2	2.7
COc1ccc(/C=C/C(=O)Nc2cccc(S(=O)(=O)NC3=NCCCCC3)c2)cc1OC	0.4	-1.1	-2.5	2.5	-1.6	-2.2
COc1ccc(NS(=O)(=O)c2cccc(C(=O)N3CCN(c4ccccc4O)CC3)c2)cc1	27.1*	6.1	-10.6	-2.0	6.8	0.8
CCOc1ccc(NS(=O)(=O)c2cc3c4c(c2)CCN4C(=O)CC3)cc1	24.9*	-0.4	0.2	9.6	2.3	1.2
CCOc1ccccc1OCCCC(=O)N1CCN(S(=O)(=O)c2ccc(C)cc2)CC1	1.6	15.5	6.8	-1.8	6.0	29.4*
CN1C(=O)[C@@]2(O[C@H]3C=CC=CN3C3=C2C(=O)CCC3)c2cc([N+](=O)[O-])ccc21	x	x	-5.3	-2.7	x	x
CC1(OC(=O)c2ccc(Cl)nc2)C(=O)C=C2C=C(c3ccsc3)OC=C2C1=O (stereo unspecified)	46.7*	x	x	x	x	x
O=C1CCc2cc(S(=O)(=O)Nc3ccc(F)cc3)ccc2N1	29.4*	4.0	-16.2	15.3	5.9	-0.3
COC(=O)c1ccc(CNC(=O)COC(=O)CCC2CCCC2)cc1	24.6*	-4.8	18.4	3.9	-1.4	1.1
CCCCNC(=O)Oc1ccc(C(=O)N2c3ccccc3NC(=O)C2C)cc1 (stereo unspecified)	-1.8	4.0	4.2	7.5	-11.1	34.2*
O=NN(C(=O)NC1CCC(C(=O)O)CC1)C1CCC(C(=O)O)CC1 (stereo unspecified)	x	x	-1.9	-1.8	x	x
Cc1ccc(S(=O)(=O)N2[C@@H](c3ccc(F)cc3)C(C(=O)O)=CC[C@H]2c2cccs2)cc1	5.5	-8.2	-2.2	7.7	0.2	29.7*
C[C@]12CCC[C@H](O1)c1c(cc3c(c1O)C(=O)c1c(O)cc(O)cc1C3=O)O2	27.0*	18.9	5.8	8.2	30.2*	14.6
COc1ccc(Cl)cc1NS(=O)(=O)c1ccc(S(=O)(=O)N2CCCC2)cc1	1.8	1.5	9.8	0.8	-7.2	25.1*
CSc1nc(NCCOCCO)c2sc3nc(-c4ccco4)c4c(c3c2n1)CCC4	29.1*	11.6	6.6	-10.0	7.5	2.3
Nc1nc(-c2ccccc2)cs1	1.8	5.9	9.6	-0.5	-0.2	39.4*
CN(c1ccc(Cl)cc1)c1cc(=O)n(C)c2ccccc12	1.5	1.2	4.4	-5.6	-3.6	29.3*
CC(C(=O)O)N1C(=O)C2C3c4ccccc4C(c4ccccc43)[C@@H]2C1=O (stereo partly specified)	-1.7	4.4	-7.9	-6.3	1.0	6.4
CCOc1ccc(NS(=O)(=O)c2ccc3c(c2)N(C(C)=O)CCO3)cc1	32.0*	11.2	0.5	0.5	-0.1	3.9
O=C(CCCOc1ccccc1)Nc1cccc(S(=O)(=O)N2CCOCC2)c1	1.9	1.5	-0.9	6.6	-8.8	1.1
CCCCCn1c(C)c(CC(=O)Nc2ccc(Oc3cccnc3)c(C)c2)c2ccccc21	x	x	-2.8	-5.5	x	x
CC(=O)OCC1=C(C(=O)O)N2C(=O)[C@@H](NC(=O)Cc3ccccc3)[C@H]2SC1	x	13.1	-1.8	-15.3	17.6	4.6
COc1ccc([C@@H]2CC=C(C(=O)O)[C@H](c3cccc(Cl)c3)N2S(=O)(=O)c2ccc(C)cc2)cc1OC	8.5	-2.0	0.9	13.1	4.1	8.3
COc1cccc(-c2nc3nc(C)cc(C)n3c2NCc2ccccc2)c1	x	x	8.4	3.3	x	x
CC(=O)N1c2ccc(S(=O)(=O)NCCc3ccc(Cl)cc3)cc2CC1C (stereo unspecified)	29.7*	-2.9	3.0	-8.8	-2.4	15.8
SMILES	pPAFAH inh	PAFAH1B3 FP inh	ASAP1 inh	ARFGAP1 inh	PAFAH2 FP inh	PAFAH1B2 FP inh
Cc1onc(-c2ccccc2)c1C(=O)Nc1sc2c(c1C#N)CCC2	27.4*	9.2	1.9	-5.8	16.6	1.0
Cc1cc(Cl)ccc1OCC(=O)Nc1ccccc1NS(=O)(=O)c1cccs1	33.1*	11.3	4.5	-11.0	-2.5	23.7
O=C(O)c1cccc(Cn2c(Cl)c(/C=N/NC(=O)c3cc4ccccc4cc3O)sc2=O)c1	33.1*	17.0	-4.5	-0.2	28.9	20.3
CCOc1ccc(NC(=O)CCSc2ccc(C)cc2)cc1	5.9	1.4	2.1	11.4	2.8	24.8*
NC(=S)n1[nH]c(-c2ccc([N+](=O)[O-])cc2)c(N=Nc2cccc([N+](=O)[O-])c2)c1=O	x	19.3	10.5	-3.2	38.6*	26.6*
O=C(CSc1nnnn1-c1ccc(C(=O)O)cc1)NC1CCCCC1	-1.3	0.1	2.2	-2.6	-9.2	10.0
CCc1ccc(C(=O)NNC(=O)[C@H](C)NC(=O)c2ccco2)cc1	1.6	6.9	-16.6	15.4	9.4	2.4
CCc1ccc(C2CC(c3ccc(Cl)cc3)n3nc(N)nc3N2)cc1 (stereo unspecified)	-3.2	5.2	13.5	2.2	4.8	36.2*
CC(=O)Oc1cc(O)c2c(=O)c(OC(C)=O)c(-c3ccc(OC(C)=O)c(OC(C)=O)c3)oc2c1	30.6*	47.1*	x	x	37.5*	22.3
Brc1ccc(CNc2ccc3ncccc3c2)cc1	x	4.2	5.8	-0.8	0.4	51.0*
N#Cc1c(CSCC(=O)O)cc(=O)n2c1[nH]c1ccccc12	26.6*	6.8	1.0	8.9	3.1	1.9
COc1ccc(-c2c(Sc3ccccc3)c3cc(-c4ccc(OC)c(F)c4)ccc3n2C)cc1	x	x	4.6	6.0	x	x
COc1cc(/C=C/C(=O)OCC(=O)NCc2ccc3c(c2)OCO3)cc(OC)c1OC	4.0	7.0	-4.3	-5.4	22.8	2.4
CCCc1cc(CNC(=O)C2CCC(=O)N(Cc3ccccc3OC)C2)on1 (stereo unspecified)	1.0	5.3	-8.7	-2.7	-5.0	0.9
O=C1NC[C@H](CCCCN2C[C@H](Cc3ccccc3)N(CCC3CCCCC3)C(=O)C2=O)N(CCc2ccccc2)C1=O	x	x	8.6	-2.9	x	x
CC1=NN(c2ccc(C)c(C)c2)C(=O)/C1=C\C=C\c1ccc([N+](=O)[O-])o1	25.4*	2.2	2.3	1.8	4.5	-2.8
O=C(O)c1ccc(/C=N/NC(=O)c2cc3c(ccc4ccccc43)o2)cc1	0.7	4.4	11.3	14.2	-20.3	-0.5
NNC(=S)NC1CCCCCCCCCCC1	7.8	-2.9	-3.6	3.2	6.4	55.1*
Cc1ccc(S(=O)(=O)N2CCCCC2)cc1NC(=O)COC(=O)c1cc[n+]([O-])cc1	-0.7	11.8	3.0	-11.3	-1.2	2.6
O=C(OCC(=O)N1CCN(C(=O)COC(=O)c2ccncc2)CC1)c1ccncc1	27.3*	-5.3	-11.3	-1.3	-4.2	-1.7
